Test results published in ChEMBL document CHEMBL1687827, “Profiling the Aspergillus fumigatus proteome in response to caspofungin” (2011).
Active and inactive are the calls of the source. The calls are words filed in the database; no cut-off is given here.

Columns and labels:
Aspergillus fumigatus [1] = test: Induction of change in 60s ribosomal protein L24, putative protein level in iTRAQ114 labelled cell wall fraction of drug-susceptible Aspergillus fumigatus KU80 delta-akuB at 0.12 ug/ml after 24 hrs in YPD medium by MS (MS/MS) analysis relative to control; assay type: functional
Procedure, shortened: (§1)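 Conidia at 1 × 10⁵/ml grown shaking at 37°C in YPD with or without 0.12 μg/ml caspofungin; mycelia filtered at 24 or 48 h. Secreted fraction taken from the filtrate; cell wall/plasma membrane pellet recovered after French-press lysis and a 5,000 × g spin. Proteins trypsin-digested and iTRAQ-labelled, drug vs no-drug channels at each time, then 2D LC-MS/MS. Protein ratio is the median of ratios from uniquely assigned peptides after median normalization.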

Aspergillus fumigatus [2] = test: Induction of change in Mitochondrial hypoxia-responsive domain protein level in iTRAQ-116 labelled cell wall fraction of drug-resistant Aspergillus fumigatus EMFR-S678P at 0.12 ug/ml after 24 hrs in YPD medium by MS (MS/MS) analysis relative to control; assay type: functional, organism-based
Procedure, shortened: (§2)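 Conidia at 1 × 10⁵/ml were grown at 37°C, shaking at 225 rpm, in YPD with or without 0.12 μg/ml caspofungin for 24 or 48 h. The culture filtrate was kept as the secreted fraction. Mycelia were lysed by French press in HEPES/glycerol/EDTA/PMSF/DTT buffer, and the 5,000 × g pellet was washed to give CW/PM. Proteins were reduced, alkylated and trypsin-digested at 37°C overnight, then iTRAQ-labelled and run by 2D LC-MS/MS. Ratios are the median of unique-peptide ratios, median-normalized, versus the no-drug control.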

Aspergillus fumigatus [3] = test: Induction of change in cell wall protein PhiA protein level in iTRAQ-116 labelled secreted fraction of drug-resistant Aspergillus fumigatus EMFR-S678P at 0.12 ug/ml after 48 hrs in YPD medium by MS (MS/MS) analysis relative to control; assay type: functional, organism-based; procedure, shortened: as §2
Aspergillus fumigatus [4] = test: Induction of change in cell wall glucanase (Utr2), putative protein level in iTRAQ-118 labelled cell wall fraction of drug-susceptible Aspergillus fumigatus KU80 delta-akuB at 0.12 ug/ml after 24 hrs in YPD medium by MS (MS/MS) analysis relative to control; assay type: functional; procedure, shortened: as §1
Aspergillus fumigatus [5] = test: Induction of change in GNAT family acetyltransferase, putative protein level in iTRAQ-116 labelled secreted fraction of drug-resistant Aspergillus fumigatus EMFR-S678P at 0.12 ug/ml after 48 hrs in YPD medium by MS (MS/MS) analysis relative to control; assay type: functional; procedure, shortened: as §2
Aspergillus fumigatus [6] = test: Antifungal activity against drug-resistant Aspergillus fumigatus EMFR-S678P assessed as change in hyphal morphology by RPMI medium; assay type: functional; settings: read-out: MEC
Procedure, shortened: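 CLSI M38-A2 broth microdilution, run in triplicate in RPMI or YPD medium as the line specifies. Caspofungin was dissolved in sterile water. The minimum effective concentration (MEC) was the lowest concentration giving a significant change in hyphal morphology visible to the eye.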

Aspergillus fumigatus [7] = test: Induction of change in carbonic anhydrase family gene expression in drug-susceptible Aspergillus fumigatus KU80 delta-akuB at 0.12 ug/ml after 24 hrs in YPD medium by microarray analysis relative to control; assay type: functional
Procedure, shortened: (§3)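 Mycelia grown in YPD ± 0.12 μg/ml caspofungin (1 × 10⁵ conidia/ml, 37°C, shaking) and harvested at 24 or 48 h. Total RNA extracted, DNase-treated and quality-checked; 2 μg labelled per TIGR SOP M007 and hybridized to whole-genome arrays. Three independent experiments with dye flip (6 replicates); drug vs untreated fold change.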

Aspergillus fumigatus [8] = test: Induction of change in cytosolic small ribosomal subunit S15, putative protein level in iTRAQ114 labelled cell wall fraction of drug-susceptible Aspergillus fumigatus KU80 delta-akuB at 0.12 ug/ml after 24 hrs in YPD medium by MS (MS/MS) analysis relative to control; assay type: functional; procedure, shortened: as §1
Aspergillus fumigatus [9] = test: Induction of change in allergen Asp F4 protein level in iTRAQ-116 labelled secreted fraction of drug-susceptible Aspergillus fumigatus KU80 delta-akuB at 0.12 ug/ml after 48 hrs in YPD medium by MS (MS/MS) analysis relative to control; assay type: functional; procedure, shortened: as §1
Aspergillus fumigatus [10] = test: Induction of change in allergen Asp F4 protein level in iTRAQ-118 labelled cell wall fraction of drug-resistant Aspergillus fumigatus EMFR-S678P at 0.12 ug/ml after 24 hrs in YPD medium by MS (MS/MS) analysis relative to control; assay type: functional; procedure, shortened: as §2
Aspergillus fumigatus [11] = test: Induction of change in citrate synthase, eukaryotic protein level in iTRAQ-116 labelled secreted fraction of drug-susceptible Aspergillus fumigatus KU80 delta-akuB at 0.12 ug/ml after 48 hrs in YPD medium by MS (MS/MS) analysis relative to control; assay type: functional; procedure, shortened: as §1
Aspergillus fumigatus [12] = test: Induction of change in 60s ribosomal protein L24, putative gene expression in drug-susceptible Aspergillus fumigatus KU80 delta-akuB at 0.12 ug/ml after 24 hrs in YPD medium by microarray analysis relative to control; assay type: functional; procedure, shortened: as §3
Aspergillus fumigatus [13] = test: Induction of change in cytosolic small ribosomal subunit protein S12 protein level in iTRAQ114 labelled secreted fraction of drug-susceptible Aspergillus fumigatus KU80 delta-akuB at 0.12 ug/ml after 24 hrs in YPD medium by MS (MS/MS) analysis relative to control; assay type: functional; procedure, shortened: as §1
Aspergillus fumigatus [14] = test: Induction of change in choline oxidase (CodA), putative protein level in iTRAQ-116 labelled secreted fraction of drug-susceptible Aspergillus fumigatus KU80 delta-akuB at 0.12 ug/ml after 48 hrs in YPD medium by MS (MS/MS) analysis relative to control; assay type: functional; procedure, shortened: as §1
Aspergillus fumigatus [15] = test: Induction of change in Ribosomal protein S21e gene expression in drug-susceptible Aspergillus fumigatus KU80 delta-akuB at 0.12 ug/ml after 24 hrs in YPD medium by microarray analysis relative to control; assay type: functional; procedure, shortened: as §3
Aspergillus fumigatus [16] = test: Induction of change in 60s ribosomal protein yl17-b gene expression in drug-susceptible Aspergillus fumigatus KU80 delta-akuB at 0.12 ug/ml after 24 hrs in YPD medium by microarray analysis relative to control; assay type: functional; procedure, shortened: as §3
Aspergillus fumigatus [17] = test: Induction of change in BYS1 domain protein, putative protein level in iTRAQ-121 labelled cell wall fraction of drug-susceptible Aspergillus fumigatus KU80 delta-akuB at 0.12 ug/ml after 48 hrs in YPD medium by MS (MS/MS) analysis relative to control
Aspergillus fumigatus [18] = test: Induction of change in hypothetical gene locus AFUA_6G02310 expression in drug-susceptible Aspergillus fumigatus KU80 delta-akuB at 0.12 ug/ml after 24 hrs in YPD medium by microarray analysis relative to control; assay type: functional; procedure, shortened: as §3
Aspergillus fumigatus [19] = test: Induction of change in Ribosomal protein S5 protein level in iTRAQ114 labelled cell wall fraction of drug-resistant Aspergillus fumigatus EMFR-S678P at 0.12 ug/ml after 24 hrs in YPD medium by MS (MS/MS) analysis relative to control; assay type: functional, organism-based; procedure, shortened: as §2
Aspergillus fumigatus [20] = test: Induction of change in molecular chaperone and allergen Mod-E/Hsp90/Hsp1 protein level in iTRAQ-116 labelled secreted fraction of drug-resistant Aspergillus fumigatus EMFR-S678P at 0.12 ug/ml after 48 hrs in YPD medium by MS (MS/MS) analysis relative to control; assay type: functional; procedure, shortened: as §2

CC[C@H](C)C[C@H](C)CCCCCCCCC(=O)N[C@H]1C[C@@H](O)[C@@H](NCCN)NC(=O)[C@@H]2[C@@H](O)CCN2C(=O)[C@H]([C@H](O)CCN)NC(=O)[C@H]([C@H](O)[C@@H](O)c2ccc(O)cc2)NC(=O)[C@@H]2C[C@@H](O)CN2C(=O)[C@H]([C@@H](C)O)NC1=O [CASPOFUNGIN]
fold change (FC) (Aspergillus fumigatus [1]): 1.5
Activity (Aspergillus fumigatus [2]): inactive
Activity (Aspergillus fumigatus [3]): inactive
fold change (FC) (Aspergillus fumigatus [4]): -3
fold change (FC) (Aspergillus fumigatus [5]): -1.07
minimal effective concentration (Aspergillus fumigatus [6]): > 16 µg/mL
fold change (FC) (Aspergillus fumigatus [7]): -6.5
fold change (FC) (Aspergillus fumigatus [8]): 1.9
fold change (FC) (Aspergillus fumigatus [9]): -7
fold change (FC) (Aspergillus fumigatus [10]): 1.07
fold change (FC) (Aspergillus fumigatus [11]): -1.6
fold change (FC) (Aspergillus fumigatus [12]): 3.5
fold change (FC) (Aspergillus fumigatus [13]): 1.5
fold change (FC) (Aspergillus fumigatus [14]): -2
fold change (FC) (Aspergillus fumigatus [15]): 3.6
fold change (FC) (Aspergillus fumigatus [16]): 3.5
fold change (FC) (Aspergillus fumigatus [17]): -2.5
fold change (FC) (Aspergillus fumigatus [18]): 3.8
Activity (Aspergillus fumigatus [19]): inactive
fold change (FC) (Aspergillus fumigatus [20]): -1.07
